Measurements from ChEMBL document CHEMBL1134286, “Novel erythromycin derivatives with aryl groups tethered to the C-6 position are potent protein synthesis inhibitors and active against multidrug-resistant respiratory pathogens” (J Med Chem, 2001).
Values after ≈ are worked out from the molar mass of the structure shown.

Experiments:
Format in all cases: functional
Staphylococcus aureus [1] = assay: Minimum inhibitory concentration against Staphylococcus aureus A 5177 MLSB-i
Summary of the method: (§1)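 MICs were determined by agar dilution following National Committee for Clinical Laboratory Standards recommendations. Values are in µg/mL.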

Staphylococcus aureus [2] = assay: Minimum inhibitory concentration against Staphylococcus aureus A 5278 MLSB-c; summary of the method: as §1
[3] = Minimum inhibitory concentration against Streptococcus pyogenes PIU2548 efflux; summary of the method: as §1
Streptococcus pneumoniae [4] = assay: Minimum inhibitory concentration against Streptococcus pneumoniae 5649 efflux; summary of the method: as §1
[5] = Minimum inhibitory concentration against Streptococcus pneumoniae 5737 MLSB; summary of the method: as §1
Streptococcus pneumoniae [6] = assay: Minimum inhibitory concentration against Streptococcus pneumoniae ATCC 6303 Ery-S; summary of the method: as §1
[7] = Minimum inhibitory concentration against Streptococcus pyogenes 930MLSB; summary of the method: as §1
Staphylococcus aureus [8] = assay: Minimum inhibitory concentration against Staphylococcus aureus ATCC 6538PEry-S; conditions: ATCC 6538P; summary of the method: as §1
[9] = Minimum inhibitory concentration against Streptococcus pyogenes EES 61 Ery-S; summary of the method: as §1
[10] = Minimum inhibitory concentration against Haemophilus influenzae DILL Amp-R; summary of the method: as §1
Mus musculus [11] = species on record: Mus musculus; assay: Mouse protection tests for effective dose against Staphylococcus aureus 10649 ((erythromycin susceptible strain)) infected mice
Mus musculus [12] = species on record: Mus musculus; assay: Mouse protection tests for effective dose against Streptococcus pneumoniae 6303 ((erythromycin susceptible strain)) infected mice
Staphylococcus aureus [13] = assay: Minimum inhibitory concentration against Staphylococcus aureus 10649 (erythromycin susceptible strain); summary of the method: as §1
Streptococcus pneumoniae [14] = assay: Minimum inhibitory concentration against Streptococcus pneumoniae 6303 (erythromycin susceptible strain); summary of the method: as §1

| Compound | MIC (Staphylococcus aureus [1]) [µg/mL] | MIC (Staphylococcus aureus [2]) [µg/mL] | MIC [3] [µg/mL] | MIC (Streptococcus pneumoniae [4]) [µg/mL] | MIC [5] [µg/mL] | MIC (Streptococcus pneumoniae [6]) [µg/mL] | MIC [7] [µg/mL] | MIC (Staphylococcus aureus [8]) [µg/mL] | MIC [9] [µg/mL] | MIC [10] [µg/mL] | ED50 (Mus musculus [11]) [mg/kg] | ED50 (Mus musculus [12]) [mg/kg] | MIC (Staphylococcus aureus [13]) [µg/mL] | MIC (Streptococcus pneumoniae [14]) [µg/mL] |
| --- | --- | --- | --- | --- | --- | --- | --- | --- | --- | --- | --- | --- | --- | --- |
| C=CCO[C@]1(C)C[C@@H](C)C(=O)[C@H](C)[C@H]2NC(=O)O[C@]2(C)[C@@H](CC)OC(=O)[C@H](C)[C@@H](O[C@H]2C[C@@](C)(OC)[C@@H](O)[C@H](C)O2)[C@H](C)[C@H]1O[C@@H]1O[C@H](C)C[C@H](N(C)C)[C@H]1O | 0.78 (≈ 0.976 µM) | > 100 | 8 (≈ 10 µM) | 2 (≈ 2.5 µM) | > 128 | 0.03 (≈ 0.0375 µM) | > 128 | 0.2 (≈ 0.25 µM) | 0.03 (≈ 0.0375 µM) | 2 (≈ 2.5 µM) |  |  |  |  |
| CC[C@H]1OC(=O)[C@H](C)C(=O)[C@H](C)[C@@H](O[C@@H]2O[C@H](C)C[C@H](N(C)C)[C@H]2O)[C@](C)(OC/C=C/c2cnc3ccccc3c2)C[C@@H](C)C2=NCCN3C(=O)O[C@@]1(C)[C@H]3[C@H]2C | 0.05 (≈ 0.0632 µM) | > 100 | 2 (≈ 2.53 µM) | 1 (≈ 1.26 µM) | 128 (≈ 162 µM) | 0.06 (≈ 0.0759 µM) | 16 (≈ 20.2 µM) | 0.05 (≈ 0.0632 µM) | 0.06 (≈ 0.0759 µM) | 4 (≈ 5.06 µM) | 60.4 | 23.5 | 0.05 (≈ 0.0632 µM) | 0.06 (≈ 0.0759 µM) |
| CC[C@H]1OC(=O)[C@H](C)C(=O)[C@H](C)[C@@H](O[C@@H]2O[C@H](C)C[C@H](N(C)C)[C@H]2O)[C@](C)(OC/C=C/c2ccc3nnccc3c2)C[C@@H](C)C(=O)[C@H](C)[C@H]2NC(=O)O[C@@]21C | 0.05 (≈ 0.0652 µM) | > 100 | 0.5 (≈ 0.652 µM) | 0.5 (≈ 0.652 µM) | 1 (≈ 1.3 µM) | 0.015 (≈ 0.0196 µM) | 4 (≈ 5.22 µM) | 0.05 (≈ 0.0652 µM) | 0.03 (≈ 0.0391 µM) | 2 (≈ 2.61 µM) |  |  |  |  |
| CC[C@H]1OC(=O)[C@H](C)[C@@H](O[C@H]2C[C@@](C)(OC)[C@@H](O)[C@H](C)O2)[C@H](C)[C@@H](O[C@@H]2O[C@H](C)C[C@H](N(C)C)[C@H]2O)[C@](C)(OC/C=C/c2cnc3ccccc3c2)C[C@@H](C)C(=O)[C@H](C)[C@H]2NC(=O)O[C@@]21C | 3.1 (≈ 3.35 µM) | > 100 | 1 (≈ 1.08 µM) | 1 (≈ 1.08 µM) | 8 (≈ 8.64 µM) | 0.03 (≈ 0.0324 µM) | 8 (≈ 8.64 µM) | 0.2 (≈ 0.216 µM) | 0.03 (≈ 0.0324 µM) | 2 (≈ 2.16 µM) |  |  |  |  |
| CC[C@H]1OC(=O)[C@H](C)C(=O)[C@H](C)[C@@H](O[C@@H]2O[C@H](C)C[C@H](N(C)C)[C@H]2O)[C@](C)(OC/C=C/c2cccc3cnccc23)C[C@@H](C)C(=O)[C@H](C)[C@H]2NC(=O)O[C@@]21C | 0.1 (≈ 0.131 µM) | > 100 | 0.25 (≈ 0.326 µM) | 0.25 (≈ 0.326 µM) | 8 (≈ 10.4 µM) | 0.008 (≈ 0.0104 µM) | 32 (≈ 41.8 µM) | 0.1 (≈ 0.131 µM) | 0.008 (≈ 0.0104 µM) | 4 (≈ 5.22 µM) |  |  |  |  |
| CC[C@H]1OC(=O)[C@H](C)C(=O)[C@H](C)[C@@H](O[C@@H]2O[C@H](C)C[C@H](N(C)C)[C@H]2O)[C@](C)(OC/C=C/c2ccc3ncncc3c2)C[C@@H](C)C(=O)[C@H](C)[C@H]2NC(=O)O[C@@]21C | 0.2 (≈ 0.261 µM) | > 100 | 0.5 (≈ 0.652 µM) | 0.25 (≈ 0.326 µM) | 0.5 (≈ 0.652 µM) | 0.03 (≈ 0.0391 µM) | 2 (≈ 2.61 µM) | 0.2 (≈ 0.261 µM) | 0.03 (≈ 0.0391 µM) | 4 (≈ 5.22 µM) | 9.2 | 40.3 | 0.2 (≈ 0.261 µM) | 0.03 (≈ 0.0391 µM) |
| CC[C@H]1OC(=O)[C@H](C)C(=O)[C@H](C)[C@@H](O[C@@H]2O[C@H](C)C[C@H](N(C)C)[C@H]2O)[C@](C)(OC/C=C/c2cccc3ncccc23)C[C@@H](C)C(=O)[C@H](C)[C@H]2NC(=O)O[C@@]21C | 0.1 (≈ 0.131 µM) | > 100 | 0.25 (≈ 0.326 µM) | 0.25 (≈ 0.326 µM) | 2 (≈ 2.61 µM) | 0.03 (≈ 0.0392 µM) | > 128 | 0.1 (≈ 0.131 µM) | 0.03 (≈ 0.0392 µM) | 8 (≈ 10.4 µM) |  |  |  |  |
| CC[C@H]1OC(=O)[C@H](C)C(=O)[C@H](C)[C@@H](O[C@@H]2O[C@H](C)C[C@H](N(C)C)[C@H]2O)[C@](C)(OC/C=C/c2ccc3[nH]cnc3c2)C[C@@H](C)C(=O)[C@H](C)[C@H]2NC(=O)O[C@@]21C | 0.1 (≈ 0.132 µM) | > 100 | 2 (≈ 2.65 µM) | 4 (≈ 5.3 µM) | 8 (≈ 10.6 µM) | 0.03 (≈ 0.0397 µM) | 4 (≈ 5.3 µM) | 0.1 (≈ 0.132 µM) | 0.03 (≈ 0.0397 µM) | 4 (≈ 5.3 µM) |  |  |  |  |
| CC[C@H]1OC(=O)[C@H](C)C(=O)[C@H](C)[C@@H](O[C@@H]2O[C@H](C)C[C@H](N(C)C)[C@H]2O)[C@](C)(OC/C=C/c2cnc3ccncc3c2)C[C@@H](C)C(=O)[C@H](C)[C@H]2NC(=O)O[C@@]21C | 0.05 (≈ 0.0652 µM) | > 100 | 0.5 (≈ 0.652 µM) | 0.5 (≈ 0.652 µM) | 0.25 (≈ 0.326 µM) | 0.008 (≈ 0.0104 µM) | 4 (≈ 5.22 µM) | 0.05 (≈ 0.0652 µM) | 0.015 (≈ 0.0196 µM) | 2 (≈ 2.61 µM) | 12.5 | > 50 | 0.05 (≈ 0.0652 µM) | 0.008 (≈ 0.0104 µM) |
| CC[C@H]1OC(=O)[C@H](C)C(=O)[C@H](C)[C@@H](O[C@@H]2O[C@H](C)C[C@H](N(C)C)[C@H]2O)[C@](C)(OCCNCc2ccccc2)C[C@@H](C)C(=O)[C@H](C)[C@H]2NC(=O)O[C@@]21C | 0.39 (≈ 0.533 µM) | > 100 | 2 (≈ 2.73 µM) | 2 (≈ 2.73 µM) | > 128 | 0.03 (≈ 0.041 µM) | > 128 | 0.2 (≈ 0.273 µM) | 0.03 (≈ 0.041 µM) | 2 (≈ 2.73 µM) |  |  |  |  |
| CC[C@H]1OC(=O)[C@H](C)C(=O)[C@H](C)[C@@H](O[C@@H]2O[C@H](C)C[C@H](N(C)C)[C@H]2O)[C@](C)(OC/C=C/c2cnc3nccnc3c2)C[C@@H](C)C(=O)[C@H](C)[C@H]2NC(=O)O[C@@]21C | 0.2 (≈ 0.26 µM) | > 100 | 2 (≈ 2.6 µM) | 2 (≈ 2.6 µM) | 1 (≈ 1.3 µM) | 0.015 (≈ 0.0195 µM) | 4 (≈ 5.21 µM) | 0.2 (≈ 0.26 µM) | 0.015 (≈ 0.0195 µM) | 4 (≈ 5.21 µM) |  |  |  |  |
| CC[C@H]1OC(=O)[C@H](C)C(=O)[C@H](C)[C@@H](O[C@@H]2O[C@H](C)C[C@H](N(C)C)[C@H]2O)[C@](C)(OC/C=C/c2ccc(OC)cc2)C[C@@H](C)C(=O)[C@H](C)[C@@H](O)[C@]1(C)O | 1.56 (≈ 2.17 µM) | > 100 | 2 (≈ 2.78 µM) | 2 (≈ 2.78 µM) | 128 (≈ 178 µM) | 1 (≈ 1.39 µM) | 64 (≈ 88.9 µM) | 1.56 (≈ 2.17 µM) | 0.25 (≈ 0.347 µM) | 128 (≈ 178 µM) |  |  |  |  |
| CC[C@H]1OC(=O)[C@H](C)C(=O)[C@H](C)[C@@H](O[C@@H]2O[C@H](C)C[C@H](N(C)C)[C@H]2O)[C@](C)(OCCNCCc2ccccc2)C[C@@H](C)C(=O)[C@H](C)[C@H]2NC(=O)O[C@@]21C | 0.1 (≈ 0.134 µM) | > 100 | 2 (≈ 2.68 µM) | 2 (≈ 2.68 µM) | > 128 | 0.03 (≈ 0.0402 µM) | > 128 | 0.2 (≈ 0.268 µM) | 0.03 (≈ 0.0402 µM) | 4 (≈ 5.36 µM) |  |  |  |  |
| CC[C@H]1OC(=O)[C@H](C)C(=O)[C@H](C)[C@@H](O[C@@H]2O[C@H](C)C[C@H](N(C)C)[C@H]2O)[C@](C)(OC)C[C@@H](C)C(=O)[C@H](C)[C@H]2N(CCCCn3cnc(-c4cccnc4)c3)C(=O)O[C@]12C [TELITHROMYCIN] |  |  |  |  |  |  |  |  |  |  | 12.5 | 34.1 | 0.1 (≈ 0.123 µM) | 0.004 (≈ 0.00493 µM) |
